Source: ChEMBL document CHEMBL1828613, “Optimization of cellular activity of G9a inhibitors 7-aminoalkoxy-quinazolines” (J Med Chem, 2011)

What was measured:
MDA-MB-231 = assay: Cytotoxicity against human MDA-MB-231 cells assessed as cell viability after 48 hrs by MTT assay; type: functional, cell-based; conditions: MDA-MB-231, 48 h
[1] = target: T1, Histone-lysine N-methyltransferase EHMT2 (Homo sapiens, UniProt Q96KQ7); assay: Inhibition of G9a in human MDA-MB-231 cells assessed as reduction of H3K9me2 after 48 hrs by In-Cell Western assay; type: cell-based
T1 sequence (Q96KQ7 whole entry): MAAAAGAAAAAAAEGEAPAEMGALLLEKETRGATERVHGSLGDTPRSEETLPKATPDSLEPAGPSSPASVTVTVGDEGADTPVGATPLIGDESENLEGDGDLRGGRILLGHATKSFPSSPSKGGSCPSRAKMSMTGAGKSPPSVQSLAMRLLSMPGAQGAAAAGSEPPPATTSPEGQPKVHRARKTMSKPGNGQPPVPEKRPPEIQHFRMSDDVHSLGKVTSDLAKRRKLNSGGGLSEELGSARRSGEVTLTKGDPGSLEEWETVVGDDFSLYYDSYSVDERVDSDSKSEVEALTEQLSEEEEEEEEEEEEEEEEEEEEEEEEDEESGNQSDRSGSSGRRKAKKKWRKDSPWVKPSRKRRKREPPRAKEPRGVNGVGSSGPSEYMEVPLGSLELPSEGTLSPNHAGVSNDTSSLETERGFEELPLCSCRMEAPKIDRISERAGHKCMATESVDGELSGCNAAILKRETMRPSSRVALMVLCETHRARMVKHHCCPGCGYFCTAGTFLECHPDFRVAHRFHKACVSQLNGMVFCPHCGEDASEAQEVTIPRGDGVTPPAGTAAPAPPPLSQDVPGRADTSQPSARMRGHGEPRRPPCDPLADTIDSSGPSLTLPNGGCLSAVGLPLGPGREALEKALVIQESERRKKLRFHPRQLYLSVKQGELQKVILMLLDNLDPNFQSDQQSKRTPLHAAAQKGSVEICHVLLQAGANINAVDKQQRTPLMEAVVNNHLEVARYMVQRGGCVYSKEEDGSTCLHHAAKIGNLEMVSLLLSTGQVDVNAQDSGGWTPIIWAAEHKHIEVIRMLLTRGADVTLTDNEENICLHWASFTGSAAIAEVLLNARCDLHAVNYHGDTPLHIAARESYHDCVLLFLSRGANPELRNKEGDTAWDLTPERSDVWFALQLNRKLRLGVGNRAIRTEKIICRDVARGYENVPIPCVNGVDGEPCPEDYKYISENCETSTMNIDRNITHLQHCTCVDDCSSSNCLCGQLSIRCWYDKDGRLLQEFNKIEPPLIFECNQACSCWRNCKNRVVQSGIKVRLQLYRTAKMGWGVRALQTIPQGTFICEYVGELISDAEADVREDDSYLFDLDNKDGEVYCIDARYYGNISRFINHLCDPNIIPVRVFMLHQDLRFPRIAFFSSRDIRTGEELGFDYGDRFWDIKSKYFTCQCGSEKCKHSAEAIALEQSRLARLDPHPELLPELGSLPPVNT
Outline: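 In-Cell Western: MDA-MB-231 cells grown in RPMI/10% FBS were seeded at 5–10 thousand per well and treated 48 h across a concentration series. Cells were fixed in 2% formaldehyde, blocked in 1% BSA, and stained with H3K9me2 antibody (1/800, 2 h), then IR800 secondary plus DRAQ5. Three wells were stained and one kept as background. The 800 nm signal was normalized to background and DRAQ5 and expressed as % control. IC50 from a sigmoidal variable-slope fit, averaging at least duplicate runs.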

[2] = Cytotoxicity against human […] assessed as cell viability after 48 hrs by MTT assay; type: functional, cell-based
Outline: (§1)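 MTT viability read after 48 h inhibitor exposure. Culture media were alphaMEM + 10% FBS for 22RV1, DMEM + 10% FBS for IMR90 and MCF7, and RPMI + 10% FBS for PC3. Medium was replaced with phenol-red-free DMEM 10% FBS containing 1 mg/ml MTT for 1–2 h. Formazan was dissolved in acidified isopropanol/1% Triton and read at 570 nm minus 650 nm. EC50 came from a sigmoidal variable-slope fit, averaging at least duplicate runs.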

PC-3 = assay: Cytotoxicity against human PC3 cells assessed as cell viability after 48 hrs by MTT assay; type: functional, cell-based; conditions: PC-3, 48 h; outline: as §1
CWR22R = assay: Cytotoxicity against human 22Rv1 cells assessed as cell viability after 48 hrs by MTT assay; type: functional, cell-based; conditions: 22Rv1, 48 h; outline: as §1
IMR-90 = assay: Cytotoxicity against human IMR90 cells assessed as cell viability after 48 hrs by MTT assay; type: cell-based; conditions: IMR-90, 48 h; outline: as §1
[3] = target: T1, Histone-lysine N-methyltransferase EHMT2; assay: Inhibition of G9a assessed as hydrolysis of S-adenosyl-L-homocysteine after 2 mins by SAHH-coupled fluorescence assay
[4] = Ratio of EC50 for human MDA-MB-231 cells to IC50 for G9a in human MDA-MB-231 cells
Outline: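 ICW used DRAQ5-normalized H3K9me2 immunofluorescence. MTT was read at 570 nm corrected at 650 nm. Each value was a sigmoidal variable-slope fit averaged over at least duplicate runs.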

[5] = target: T1, Histone-lysine N-methyltransferase EHMT2; assay: Inhibition of G9a in human MCF7 cells assessed as reduction of H3K9me2 after 48 hrs by In-Cell Western assay; type: cell-based
[6] = target: T1, Histone-lysine N-methyltransferase EHMT2; assay: Inhibition of G9a in human PC3 cells assessed as reduction of H3K9me2 after 48 hrs by In-Cell Western assay; type: cell-based, PC-3
[7] = target: T1, Histone-lysine N-methyltransferase EHMT2; assay: Inhibition of G9a in human 22Rv1 cells assessed as reduction of H3K9me2 after 48 hrs by In-Cell Western assay; type: cell-based, CWR22R
[8] = target: T1, Histone-lysine N-methyltransferase EHMT2; assay: Inhibition of G9a in human HCT116 cells assessed as reduction of H3K9me2 after 48 hrs by In-Cell Western assay; type: cell-based, HCT-116
[9] = target: T1, Histone-lysine N-methyltransferase EHMT2; assay: Inhibition of G9a in p53-deficient human HCT116 cells assessed as reduction of H3K9me2 after 48 hrs by In-Cell Western assay; type: cell-based, HCT-116
[10] = target: T1, Histone-lysine N-methyltransferase EHMT2; assay: Inhibition of G9a in human IMR90 cells assessed as reduction of H3K9me2 after 48 hrs by In-Cell Western assay; type: cell-based, IMR-90

Row | SMILES | EC50 (MDA-MB-231) [nM] | IC50 [1] [nM] | IC50 [3] [nM] | Ratio [4] | further results
1 | COc1cc2c(NC3CCN(C)CC3)nc(N3CCCN(C)CC3)nc2cc1OCCCN1CCCC1 | 15000 | – | – | – | –
2 | COc1cc2c(NC3CCN(C)CC3)nc(N3CCCN(C)CC3)nc2cc1OCCCN1CCCCC1 | 12000 | – | – | – | –
3 | COc1cc2c(NC3CCN(C)CC3)nc(N3CCCN(C)CC3)nc2cc1OCCOCCN(C)C | > 40000 | 11000 | – | – | –
4 | COc1cc2c(NC3CCN(C(C)C)CC3)nc(C3CCCCC3)nc2cc1OCCCN1CCCC1 | – | – | – | – | EC50 [2]: 7600 nM; EC50 (PC-3): 14000 nM; EC50 (CWR22R): 4500 nM; EC50 (IMR-90): 2300 nM
5 | COc1cc2c(NC3CCN(C(C)C)CC3)nc(N3CCCN(C(C)C)CC3)nc2cc1OCCCN1CCCCC1 | 4100 | 54 | 8 | – | –
6 | COc1cc2c(NC3CCN(C(C)C)CC3)nc(N3CCCN(C)CC3)nc2cc1OCCCN1CCCC1 | 1400 | 520 | 10 | 3 | –
7 | CCN1CCCN(c2nc(NC3CCN(C(C)C)CC3)c3cc(OC)c(OCCCN4CCCC4)cc3n2)CC1 | 1700 | 470 | – | 4 | –
8 | COc1cc2c(NC3CCN(C(C)C)CC3)nc(N3CCCN(C(C)C)CC3)nc2cc1OCCCN1CCCC1 | 4500 | 340 | 2 | 13 | –
9 | COc1cc2c(NC3CCN(C(C)C)CC3)nc(N3CCCN(C4CCCCC4)CC3)nc2cc1OCCCN1CCCC1 | 730 | 100 | 22 | 7 | –
10 | COc1cc2c(NC3CCN(C(C)C)CC3)nc(N3CCCN(CC4CCCCC4)CC3)nc2cc1OCCCN1CCCC1 | 760 | 93 | – | 8 | –
11 | COc1cc2c(NC3CCN(C(C)C)CC3)nc(N3CCCN(c4ccccc4)CC3)nc2cc1OCCCN1CCCC1 | 2100 | 220 | 10 | 10 | –
12 | COc1cc2c(NC3CCN(C(C)C)CC3)nc(N3CCCN(Cc4ccccc4)CC3)nc2cc1OCCCN1CCCC1 | 600 | 58 | 9 | 10 | –
13 | COc1cc2c(NC3CCN(C(C)C)CC3)nc(N3CCCCC3)nc2cc1OCCCN1CCCC1 | 7000 | 150 | 16 | 47 | –
14 | COc1cc2c(NC3CCN(C(C)C)CC3)nc(N3CCCCCC3)nc2cc1OCCCN1CCCC1 | 5700 | 100 | 20 | 57 | –
15 | COc1cc2c(NC3CCN(C(C)C)CC3)nc(C3CCCCC3)nc2cc1OCCCN1CCCCC1 | 7600 | 260 | 110 | – | –
16 | COc1cc2c(NC3CCN(C(C)C)CC3)nc(C3CCCCC3)nc2cc1OCCOCCN(C)C | 13000 | 180 | 21 | – | –
17 | COc1cc2c(NC3CCN(CC4CCCCC4)CC3)nc(N3CCCN(C(C)C)CC3)nc2cc1OCCCN1CCCCC1 | 2800 | 25 | 4 | – | IC50 [5]: 18 nM; IC50 [6]: 26 nM; IC50 [7]: 24 nM; IC50 [8]: 51 nM; IC50 [9]: 72 nM; IC50 [10]: 46 nM
18 | COc1cc2c(NC3CCN(C4CCCCC4)CC3)nc(N3CCCN(C)CC3)nc2cc1OCCCN1CCCCC1 | 2900 | 56 | 11 | – | –
19 | COc1cc2c(NC3CCN(C(C)C)CC3)nc(N3CCCCCC3)nc2cc1OCCCN1CCCCC1 | 6600 | 240 | 31 | – | –
20 | COc1cc2c(NC3CCN(C)CC3)nc(N3CCCN(C)CC3)nc2cc1OCCCN(C)C | 34000 | – | – | – | –
